This is an account of results in ChEMBL document CHEMBL1821639, “Exploring Left-Hand-Side substitutions in the benzoxazinone series of 4-amino-piperidine bacterial type IIa topoisomerase inhibitors” (Bioorg Med Chem Lett, 2011).

Data set [1] is described as follows: Lipophilicity, log D of the compound by shake flask method using LC-MS analysis. It is filed as physicochemical. To be noted: octanol/water. The essentials:
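Shake-flask partitioning, experimental, with LC–MS quantitation.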

Another data set concerns Staphylococcus aureus. Kind of data set: Antibacterial activity against Staphylococcus aureus after 24 hrs by CLSI method. The class given is functional. The essentials:
(§1)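 Broth dilution per CLSI; compounds in DMSO, 10 doubling dilutions. Organisms grown overnight on agar, suspended in suitable liquid medium to 0.5 McFarland, then diluted 1 in 10 for final inoculum.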

The test system of another data set is Streptococcus pneumoniae. Kind of data set: Antibacterial activity against Streptococcus pneumoniae after 24 hrs by CLSI method. It is filed as functional. Put shortly: as §1
The subject of the next data set is Streptococcus pyogenes. In words: Antibacterial activity against Streptococcus pyogenes after 24 hrs by CLSI method. The class given is functional. The essentials:
as §1

The test system of the next data set is Haemophilus influenzae. In words: Antibacterial activity against Haemophilus influenzae after 24 hrs by CLSI method. It is filed as functional. The essentials:
as §1

In a further data set the test system is Moraxella catarrhalis. In words: Antibacterial activity against Moraxella catarrhalis after 24 hrs by CLSI method. The class given is functional. Put shortly: as §1
In another data set the test system is Pseudomonas aeruginosa. In words: Antibacterial activity against Pseudomonas aeruginosa after 24 hrs by CLSI method. It is filed as functional. The essentials:
as §1

The subject of data set [2] is Escherichia coli. In words: Antibacterial activity against Escherichia coli after 24 hrs by CLSI method. The class given is functional. The essentials:
as §1

Data set [3] has as its system Escherichia coli. In words: Antibacterial activity against TolC-deficient Escherichia coli after 24 hrs by CLSI method. The class given is functional. The essentials: as §1
Data set [4] in a line: Inhibition of ParC in reconstituted Escherichia coli ParC/ParE assessed as ParE ATPase activity after 24 hrs by ammonium molybdate/malachite green method.
A further data set relates to Klebsiella pneumoniae. In words: Antibacterial activity against Klebsiella pneumoniae after 24 hrs by CLSI method. It is filed as functional. The essentials: as §1
The nature of data set [5]: Inhibition of Escherichia coli DNA gyrase supercoiling activity.

Converted amounts (≈) assume the structure as drawn.

Consider `O=C1COc2ccc(CNC3CCN(CCN4C(=O)COc5ccc(Cl)cc54)CC3)nc2N1`, for which, in data set [1], the logD (in general, lipophilicity at a set pH, counting ionised and neutral species) was found to be 1.3. Besides, the MIC was 0.3 µM (≈ 0.142 µg/mL) with Staphylococcus aureus; 0.5 µM (≈ 0.236 µg/mL) against Streptococcus pneumoniae; 0.5 µM (≈ 0.236 µg/mL) against Streptococcus pyogenes; 0.1 µM (≈ 0.0472 µg/mL) in the data set with Haemophilus influenzae; 0.1 µM (≈ 0.0472 µg/mL) in the data set on Moraxella catarrhalis; 4.2 µM (≈ 1.98 µg/mL) in the data set with Pseudomonas aeruginosa. Moreover, the MIC in the data set on Escherichia coli [2] is 0.5 µM (≈ 0.236 µg/mL); in the data set with Escherichia coli [3], less than 0.02 µM. Also, in data set [4], the IC50 (commonly the concentration that gives 50% inhibition) turned out to be 23 nM.

In data set [1], `CC(=O)c1ccc2c(c1)N(CCN1CCC(NCc3ccc4c(n3)NC(=O)CO4)CC1)C(=O)CO2` came in with a logD of 0.4. The MIC was found to be 1 µM (≈ 0.48 µg/mL) in the data set on Staphylococcus aureus; 2.1 µM (≈ 1.01 µg/mL) against Streptococcus pneumoniae; 1 µM (≈ 0.48 µg/mL) with Streptococcus pyogenes; 0.3 µM (≈ 0.144 µg/mL) in the data set on Haemophilus influenzae; 0.3 µM (≈ 0.144 µg/mL) against Moraxella catarrhalis; 16.7 µM (≈ 8.01 µg/mL) against Pseudomonas aeruginosa. Besides, the MIC with Escherichia coli [2] worked out at 2.1 µM (≈ 1.01 µg/mL); against Escherichia coli [3], 0.1 µM (≈ 0.048 µg/mL).

With `O=C1COc2ccc(CNC3CCN(CCN4C(=O)COc5ccc([N+](=O)[O-])cc54)CC3)nc2N1`, the MIC against Staphylococcus aureus was 0.3 µM (≈ 0.145 µg/mL); against Streptococcus pneumoniae, 0.5 µM (≈ 0.241 µg/mL); in the data set with Streptococcus pyogenes, 0.3 µM (≈ 0.145 µg/mL); in the data set with Haemophilus influenzae, 0.1 µM (≈ 0.0482 µg/mL); against Pseudomonas aeruginosa, 5.9 µM (≈ 2.85 µg/mL); against Escherichia coli [2] it was 0.5 µM (≈ 0.241 µg/mL). Further, in the data set with Escherichia coli [3], the MIC is less than 0.02 µM.

`CC(O)c1ccc2c(c1)N(CCN1CCC(NCc3ccc4c(n3)NC(=O)CO4)CC1)C(=O)CO2` (stereo unspecified): the logD in [1] turned out to be 0.3. For the same molecule, the MIC is more than 16.6 µM in the data set with Staphylococcus aureus; more than 16.6 µM in the data set on Streptococcus pneumoniae; more than 16.6 µM against Streptococcus pyogenes; 4.2 µM (≈ 2.02 µg/mL) against Haemophilus influenzae; more than 16.6 µM against Moraxella catarrhalis; more than 16.6 µM in the data set with Pseudomonas aeruginosa. The results for the MIC against Escherichia coli [2], with Escherichia coli [3] and against Klebsiella pneumoniae were more than 16.6 µM, 1.1 µM (≈ 0.53 µg/mL) and more than 16.6 µM, respectively.

As to `O=C1COc2ccc(CNC3CCN(CCN4C(=O)COc5ccc(Br)cc54)CC3)nc2N1`, in [1], the logD turned out to be 1.4. For the same molecule, the MIC in the data set with Staphylococcus aureus was 0.1 µM (≈ 0.0516 µg/mL); against Streptococcus pneumoniae, 0.3 µM (≈ 0.155 µg/mL); against Haemophilus influenzae it was 0.1 µM (≈ 0.0516 µg/mL); with Moraxella catarrhalis, less than 0.015 µM; against Pseudomonas aeruginosa it was 7.7 µM (≈ 3.98 µg/mL); in the data set with Escherichia coli [2] it was 0.5 µM (≈ 0.258 µg/mL). Also, the MIC is less than 0.02 µM against Escherichia coli [3] and 3.9 µM (≈ 2.01 µg/mL) against Klebsiella pneumoniae. In addition, the IC50 in data set [4] was determined as 18 nM.

Take `N#Cc1ccc2c(c1)N(CCN1CCC(NCc3ccc4c(n3)NC(=O)CO4)CC1)C(=O)CO2`: in data set [1], the logD came to 0.2. For the same molecule, the MIC against Staphylococcus aureus was found to be 0.3 µM (≈ 0.139 µg/mL); in the data set with Streptococcus pneumoniae, 0.8 µM (≈ 0.37 µg/mL); with Streptococcus pyogenes it was 0.3 µM (≈ 0.139 µg/mL); in the data set on Haemophilus influenzae, 0.1 µM (≈ 0.0463 µg/mL); in the data set on Pseudomonas aeruginosa, 3.8 µM (≈ 1.76 µg/mL); in the data set with Escherichia coli [2], 0.5 µM (≈ 0.231 µg/mL). The MIC against Escherichia coli [3] was less than 0.02 µM; against Klebsiella pneumoniae, 4.3 µM (≈ 1.99 µg/mL). For the same molecule, the IC50 in data set [4] turned out to be 36 nM; in data set [5] it was 3.2 nM.

Take `CCS(=O)(=O)c1ccc2c(c1)N(CCN1CCC(NCc3ccc4c(n3)NC(=O)CO4)CC1)C(=O)CO2`: the logD in [1] was -0.1. The MIC against Staphylococcus aureus is more than 15.1 µM; against Streptococcus pneumoniae, more than 15.1 µM; against Streptococcus pyogenes, 15.1 µM (≈ 8 µg/mL); against Haemophilus influenzae it was 7.6 µM (≈ 4.03 µg/mL); in the data set with Moraxella catarrhalis, 7.6 µM (≈ 4.03 µg/mL); against Pseudomonas aeruginosa, more than 15.1 µM. In addition, the MIC against Escherichia coli [2] was more than 15.1 µM; in the data set on Escherichia coli [3] it was 1.9 µM (≈ 1.01 µg/mL).

Molecule `CN(C)S(=O)(=O)c1ccc2c(c1)N(CCN1CCC(NCc3ccc4c(n3)NC(=O)CO4)CC1)C(=O)CO2` came in with a logD in data set [1] of 0.2. Moreover, the MIC was more than 14.6 µM in the data set on Staphylococcus aureus; more than 14.6 µM against Streptococcus pneumoniae; more than 14.6 µM in the data set on Streptococcus pyogenes; 14.7 µM (≈ 8.01 µg/mL) in the data set on Haemophilus influenzae; more than 14.6 µM against Moraxella catarrhalis; more than 14.6 µM with Pseudomonas aeruginosa. The MIC is more than 14.6 µM against Escherichia coli [2] and 7.3 µM (≈ 3.98 µg/mL) with Escherichia coli [3].

As to `COC(=O)c1ccc2c(c1)N(CCN1CCC(NCc3ccc4c(n3)NC(=O)CO4)CC1)C(=O)CO2`, the logD in [1] was 0.8. Besides, the MIC was 1 µM (≈ 0.496 µg/mL) against Staphylococcus aureus; 8.1 µM (≈ 4.01 µg/mL) against Streptococcus pneumoniae; 2 µM (≈ 0.991 µg/mL) in the data set with Streptococcus pyogenes; 0.5 µM (≈ 0.248 µg/mL) against Haemophilus influenzae; 0.1 µM (≈ 0.0496 µg/mL) with Moraxella catarrhalis; more than 16.1 µM against Pseudomonas aeruginosa. The MIC came to 4 µM (≈ 1.98 µg/mL) in the data set with Escherichia coli [2], 0.1 µM (≈ 0.0496 µg/mL) in the data set with Escherichia coli [3] and 16.1 µM (≈ 7.98 µg/mL) against Klebsiella pneumoniae. In addition, in [4], the IC50 worked out at 78 nM.
